The values that follow come from ChEMBL document CHEMBL1144053, “Six triterpenoid saponins from Mmaesa laxiflora” (J Nat Prod, 1999).

One test deals with A549. The test can be described thus: Cytotoxicity against human A549 cells by MTT assay. The class given is functional, cell-based. The essentials: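 A-549 cells from NCI; standard MTT-based colorimetric cytotoxicity assay.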
Test [1] is described as follows: Inhibition of tubulin polymerization at 10 mg/mL by tubulin assembly assay. Further details: scale not given: the % may be the effect or the level left. An outline of the steps: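 Test compound added to cold (6 °C) tubulin solution; assembly started by shifting the temperature from 6 to 37 °C. Turbidity followed over time, with polymerization rate taken from the slope of the turbidity increase.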

A short description of test [2]: Inhibition of tubulin polymerization at 1 ug/mL by tubulin assembly assay. Further details: scale not given: the % may be the effect or the level left. The essentials: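 Compound added to cold (6 °C) tubulin solution; assembly started by a temperature shift from 6 to 37 °C. Turbidity followed over time, with polymerization rate taken as the slope of the turbidity increase.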

Activity calls are given as the source filed them. The rule behind the calls is not given here.

On to `C/C=C(\C)C(=O)O[C@H]1CC(C)(C)C[C@H]2C3=CC[C@@H]4[C@@]5(C)CC[C@H](O[C@@H]6O[C@H](C(=O)O)[C@@H](O)[C@H](O[C@@H]7O[C@H](CO)[C@H](O)[C@H](O)[C@H]7O[C@@H]7O[C@@H](C)[C@H](O)[C@@H](O)[C@H]7O[C@@H]7O[C@@H](C)[C@H](O)[C@@H](O)[C@H]7O)[C@H]6O[C@@H]6O[C@H](CO)[C@H](O)[C@H](O)[C@H]6O)C(C)(C)[C@@H]5CC[C@@]4(C)[C@]3(C)C[C@@H](O)[C@@]12CO`, for which the outcome in the test on A549 was inactive. In addition, the Activity in test [1] is 41%.

Turning to `C/C=C(\C)C(=O)O[C@H]1CC(C)(C)C[C@H]2C3=CC[C@@H]4[C@@]5(C)CC[C@H](O[C@@H]6O[C@H](C(=O)O)[C@@H](O)[C@H](O[C@@H]7O[C@H](CO)[C@H](O)[C@H](O)[C@H]7O[C@@H]7O[C@@H](C)[C@H](O)[C@@H](O)[C@H]7O[C@@H]7O[C@@H](C)[C@H](O)[C@@H](O)[C@H]7O)[C@H]6O[C@@H]6O[C@H](CO)[C@H](O)[C@H](O)[C@H]6O)C(C)(C)[C@@H]5CC[C@@]4(C)[C@]3(C)C[C@@H](OC(C)=O)[C@@]12CO`, the outcome in the test with A549 was inactive. In test [1], this compound came in with an Activity of 41%.

With `C/C=C(\C)C(=O)O[C@H]1CC(C)(C)C[C@H]2C3=CC[C@@H]4[C@@]5(C)CC[C@H](O[C@@H]6O[C@H](C(=O)O)[C@@H](O)[C@H](O[C@@H]7O[C@H](CO)[C@H](O)[C@H](O)[C@H]7O[C@@H]7O[C@@H](C)[C@H](O)[C@@H](O)[C@H]7O[C@@H]7O[C@@H](C)[C@H](O)[C@@H](O)[C@H]7O)[C@H]6O[C@@H]6O[C@H](CO)[C@@H](O)[C@H](O)[C@H]6O)C(C)(C)[C@@H]5CC[C@@]4(C)[C@]3(C)C[C@@H](OC(C)=O)[C@@]12CO`, the outcome in the test on A549 was inactive. The compound further gave an Activity in test [1] of 41%.

Take `C/C=C(\C)C(=O)O[C@H]1CC(C)(C)C[C@H]2C3=CC[C@@H]4[C@@]5(C)CC[C@H](O[C@@H]6O[C@H](C(=O)O)[C@@H](O)[C@H](O[C@@H]7O[C@H](CO)[C@H](O)[C@H](O)[C@H]7O[C@@H]7O[C@@H](C)[C@H](O)[C@@H](O)[C@H]7O[C@@H]7O[C@@H](C)[C@H](O)[C@@H](O)[C@H]7O)[C@H]6O[C@@H]6O[C@H](CO)[C@@H](O)[C@H](O)[C@H]6O)C(C)(C)[C@@H]5CC[C@@]4(C)[C@]3(C)C[C@@H](O)[C@@]12CO`: the outcome in the test on A549 was inactive. Further, the Activity in test [1] came to 41%.

In the case of `COc1cc2c(c(OC)c1OC)-c1ccc(OC)c(=O)cc1[C@@H](NC(C)=O)CC2`, the Activity in test [2] is 50%.

As for `CCC/C=C\C(=O)O[C@H]1CC(C)(C)C[C@H]2C3=CC[C@@H]4[C@@]5(C)CC[C@H](O[C@@H]6O[C@H](C(=O)O)[C@@H](O)[C@H](O[C@@H]7O[C@H](CO)[C@H](O)[C@H](O)[C@H]7O[C@@H]7O[C@@H](C)[C@H](O)[C@@H](O)[C@H]7O[C@@H]7O[C@@H](C)[C@H](O)[C@@H](O)[C@H]7O)[C@H]6O[C@@H]6O[C@H](CO)[C@@H](O)[C@H](O)[C@H]6O)C(C)(C)[C@@H]5CC[C@@]4(C)[C@]3(C)C[C@@H](O)[C@@]12CO`, the result in the test on A549 was inactive. The compound further came in with an Activity in test [1] of 41%.

Take `CCC/C=C\C(=O)O[C@H]1CC(C)(C)C[C@H]2C3=CC[C@@H]4[C@@]5(C)CC[C@H](O[C@@H]6O[C@H](C(=O)O)[C@@H](O)[C@H](O[C@@H]7O[C@H](CO)[C@H](O)[C@H](O)[C@H]7O[C@@H]7O[C@@H](C)[C@H](O)[C@@H](O)[C@H]7O[C@@H]7O[C@@H](C)[C@H](O)[C@@H](O)[C@H]7O)[C@H]6O[C@@H]6O[C@H](CO)[C@H](O)[C@H](O)[C@H]6O)C(C)(C)[C@@H]5CC[C@@]4(C)[C@]3(C)C[C@@H](O)[C@@]12CO`: in the test on A549, the result was inactive. The Activity in test [1] came out at 41%.
